Test results taken from the RNAGym collection of RNA variant scans (doi:10.1126/science.aae0568).
Fewer inactive variants are shown than the library holds.

B1: tRNA (parent)
chain: GUUCCGUUGGCGUAAUGGUAACGCGUCUCCCUCCUAAGGAGAAGACUGCGGGUUCGAGUCCCGUACGGAACG

Variants of: B1
Assay: yeast fitness relative to wild type (ratio to wild type); higher = fitter; tRNA-Arg(CCU), competitive growth, 37 C, YPD
Procedure, shortened: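 Gene amplicons from the start population and from each of six end populations were read by 100-nucleotide paired-end sequencing. Those end populations came from pooled Saccharomyces cerevisiae strains carrying tRNA-Arg(CCU) gene variants at the native locus, competed in YPD at 37°C for 24 hours. Fitness relative to wild type was worked out from changes in genotype frequencies. Genotypes needed ≥ 100 starting reads, and estimates < 0.5 were set to 0.5.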
In the case of GUUCCGUUGGCGUAAUGGUAAGGCGCCUCCCUUCUAUGGCGAAGACUGCGGGUUCGAGUCCCGUACGGAACG [C22G U26C C33U A37U A40C], the yeast fitness is reported as at most 0.5. Work on GUUCCGUUGGCGUAAUGGUAUCGCGUCUCCCUCCUAAGGAGAAGACUGCGGGUUCGAGUCCCGUAUGGAACG [A21U C66U] yielded a yeast fitness of 0.78. With GUUCCGUUGGCGUAAUGGUGACGCGUCUCCCUCCUAAGGAGAAGACUGCGGGUUCGAGUGCCGUAGGGGACG [A20G C60G C66G A69G] the yeast fitness was 0.554. In the case of GUCCCGUUGGCAUAAUGGUAACGCGUCUCUCUCCUAAGGAGAAGAGUGCGGGUUCGAGUCCCGUACGGAACG [U3C G12A C30U C46G], the yeast fitness is reported as at most 0.5. In the case of GUUCCGUUGGCGUAAUGGUACCGCGUCUCCAUGCUAAGGAGAAGGCUACGGGUUCGAGUCCCGUUCGGAACG [A21C C31A C33G A45G G48A A65U], the yeast fitness is reported as at most 0.5. In the case of GUUCGGCUGGCGUAAUGGUAACGCGUCUCCCUCCUAAGGAGAAGACUGCGGGUACGAGUCUCGUACGGAACG [C5G U7C U54A C61U], the yeast fitness is reported as 0.557. In the case of GUUCCGUUGGCGUAAUGGUAACGCGUCUACCUCCUAGGGAGAAGACUGCGGGUUCGAGUCCCGUACGGAACG [C29A A37G], the yeast fitness is reported as 0.545. With GGUCCGUUGGCGUAAUGGUAACGCGUCUCACUCCUAAGGAGAAGAUUGCGGCUUCGAGUCCCGUACGGAACG [U2G C30A C46U G52C] the yeast fitness was at most 0.5. Variant GUUCCGUUGGCGUAAUGGUUACGCGUCUCCCUCCUAAGGAGAAGACUGCAGGUUCGAGUCCCGUACGCAACG [A20U G50A G68C] has a yeast fitness of at most 0.5. Variant GUUCCGUUGGAGUAAUGGUAACGCGUCUCCCUCCUAAGGAGAAGACUGCCGGUUCGAGUCACGUACGGGACG [C11A G50C C61A A69G] has a yeast fitness of at most 0.5. GUUCCGUUGGCGUAAUGGUAACGCGUAUCCCUCCUAAGGAGAAGACUGCGGGUUCGAGUCACGUACCGAACG [C27A C61A G67C] gave a yeast fitness of at most 0.5. Variant GUUCAGUUGGCGUAAUGGUAACGGGUCUCCCUCGUAAGGAGAAGACUGCGGGUUCGAGUCCCGUACGGAACG [C5A C24G C34G] has a yeast fitness of at most 0.5. GUUCCGUUAGCGUAAUGGUAACGCGUGUCCGUCCUUAGGGGAAGACUACGGAUUCGAGUACCGUACGGAACG [G9A C27G C31G A36U A40G G48A G52A C60A] showed a yeast fitness of 0.575. For GUUCCGUUGGCGUAAUGGUAACGCGUCUCCCUCCUCAGGAAAAGACUGCGGGCUCGAGUCCCGUUCGGAACG [A36C G41A U53C A65U], the yeast fitness was at most 0.5. GUUCCGUUGGCGUAAUGGUAACGCGUCUCUCUCCUAAGGAGAAGACUGCCGGUUCGAGUCCCGUACGGAACG [C30U G50C] showed a yeast fitness of 0.69. Work on GUUCCGUUGGCGUAAUGGUAACGCGUCUCCCUUCUAAGGAGAGGACUGCGGAUUCGAGUCCCGUACGGAACG [C33U A43G G52A] yielded a yeast fitness of at most 0.5. GUACCGUUGGCGUAUUGGUAACGCGUCUCCCUCCUAAGGAGAAGACUACGGGUUCGGGUCACGUACGGAACG [U3A A15U G48A A57G C61A] showed a yeast fitness of at most 0.5. In the case of GUUCCGUUGGCGUAAUGGUAACGCGUCUCCCCCCUAAGGAGAAGACUGUGGGUUCGAGUCCCGUGCGGAACG [U32C C49U A65G], the yeast fitness is reported as 0.778. Work on GUUCCGUUGGAGUAAUGGUAACGCGUCUCCCUCCUAAGGAGAAGACUGAGGGUUCGAGUCCAGUACGGAACG [C11A C49A C62A] yielded a yeast fitness of at most 0.5. Work on GUUCCGUUGGCGUAAUGGUAACGCGUCUCCCUCCUACGGAGAAGAGUGGGGGUUCGAGUCCCGUACGGAACG [A37C C46G C49G] yielded a yeast fitness of 0.568. GUUCCGUUGGCGUUAUGGUAAUGCGUCUCCCUCCUAAGGAGAAGUCUGCGGGUUCGAGUCCCGUACGGAACG [A14U C22U A45U] showed a yeast fitness of at most 0.5. In the case of GUUCGGUUGGCGUAAUGGUAACGCGUCUCCCUCCUAAGGAGAAGACUGCGGGUUCGAGUCCCGUACGGACCG [C5G A70C], the yeast fitness is reported as 0.905. Work on GUUCCGUUGGCGUAAUGGUAACACGUCUUCCUGCUAAGGAGGAGACUGCGGGUUCGAGUCCCGUACGGAACG [G23A C29U C33G A42G] yielded a yeast fitness of at most 0.5. Variant GUUCCGUUGGGGUAAUGGUAACGCGUGGCCCUCCUAAGGAGAAGACUGCGGGUUCGAGUCCCGUACGGAACG [C11G C27G U28G] has a yeast fitness of 0.626. Variant GUUCCGUUGGCGUAAUGGUAACGCGUCGCCCUCCUAAGGAGAAGACUGCGGGUUCCAGUCCCGUACGGAACG [U28G G56C] has a yeast fitness of 0.655. GUUCCGUUGGCGUAAUGGUAACGCGUCUCCCUCCUAAGGAGAAGACUGUGGGUUCGAGUCUCGUACGGAGCG [C49U C61U A70G] showed a yeast fitness of 0.831. Variant GUUCCGUUGGCGUAAUGGUAACGCGUCUCCCUCCUAAGGAGAAGACUGCGGGUUCGAGUCCCCUUCGGAACG [G63C A65U] has a yeast fitness of 0.735. For GUUCCGUUGGCGUAUUAGUAACGCGUCUGCCUCCUAAGGAGAAGACUGCGGGUUCGAGUCCCGUACGGAACG [A15U G17A C29G], the yeast fitness was at most 0.5. Variant GUUCCGUUGGCGUAAUGGUGACGCGUCUCCCUCCUGAGGAGAAGACUGCGGGUUCGAGUCCCGUACGGAACG [A20G A36G] has a yeast fitness of 1.01. For GUCCGGUUGGCGUAAUGGGAACGCGUCUCCAUCCUAAGGAGAAGAAUGCGGGUUCGAGUCCCGUACGGAACG [U3C C5G U19G C31A C46A], the yeast fitness was 0.663. GUUCCAUUGGCGUAAUGGUAACGCGUCUCCCUCCUAAGGAGAAGACUGCGGGUUCGAGUCCCGUACGGCACG [G6A A69C] gave a yeast fitness of 0.866. Work on GUUCCGUUGGCGUAAUGGUAACGCGUCUCCCUCCUAAGGAGAAGACUGCGCGUUCGAGUCCCGUGCGGAACG [G51C A65G] yielded a yeast fitness of 0.593. With GUUCCGUUGGCGUAAUGGGAACGCGUUUCCCUCCUAAGGAGCAGACUGCGGGUUCGAGUCCCGUACGGAACG [U19G C27U A42C] the yeast fitness was at most 0.5. In the case of GUUCCGUUGGCGUAAUGGUAACGCGUCUCACUCCUAAGGAGAUGACUGCGGGUUCGAGUCCCGUAUGGAACG [C30A A43U C66U], the yeast fitness is reported as 0.75. Variant GUUCCGUUGGCGUAAUGGUAACGCGUCUCCCUCCUAAGGAGAAGACUGCGGGUUCGGGUCCCGUACAGAACG [A57G G67A] has a yeast fitness of 0.878. GUUCCGUUGGCGUAAUGCUAACGCGUCUCCCUCCUAAGGAGAAGUCUGCGGGUUCGAGUCCCGUACGGAACG [G18C A45U] gave a yeast fitness of 0.549. With GUUCCAUUGGCGUAAUGGUAACGCGUCUCCCUCCUAAGGAGAAGACUGCGAGUUCGAGUCCCGUACGGAACG [G6A G51A] the yeast fitness was 0.83. For GUUCCGUUGGCGUAAUGGGCACGCGCCUCCCUCCUAAGGAAAAGACUGCGGGUUCGAGUCCCAUAUGGAACG [U19G A20C U26C G41A G63A C66U], the yeast fitness was at most 0.5.
